# Sampled rows, rich in hits. Any-hit rate of the full collection: about 3.7%.
# KCNK9 inh – blocks the human KCNK9 two-pore domain potassium channel; HEK293 KCNK9, FluxOR thallium flux fluorescence; active compounds read low; Q9NPC2; B-score at 10 µM; actives 1.2% (n = 310,000); AID 488922;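 active = ratio B-score over 3 SD below the library mean, with starting fluorescence within 5 SD of its mean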;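 note: negative B-score means less thallium flux so channel inhibition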
# hERG rescue – compounds protecting human hERG from proarrhythmic drug block. CHO-hERG, FluxOR thallium flux, dofetilide IC70 present. actives 0.51% (n = 310,000). activation (rescue from dofetilide block), less the hit threshold, % at 10 µM;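 active = activation above the mean of controls blocked by dofetilide plus 5 SD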;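 note: thallium influx through hERG after potassium depolarization seen as dye fluorescence rise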
# KCNK3 inh – human KCNK3 channel inhibition, primary screen | B-score at 10 µM | actives 0.84% (n = 340,000) | O14649 | CHO-KCNK3 thallium flux, FluxOR fluorescence; active compounds read low;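 active = B-score under library mean minus 4 SD, starting fluorescence ratio at most library mean plus 5 SD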;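 note: more negative B-score means stronger inhibition of thallium flux through KCNK3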
# Target sequence (O14649 whole entry, looked up): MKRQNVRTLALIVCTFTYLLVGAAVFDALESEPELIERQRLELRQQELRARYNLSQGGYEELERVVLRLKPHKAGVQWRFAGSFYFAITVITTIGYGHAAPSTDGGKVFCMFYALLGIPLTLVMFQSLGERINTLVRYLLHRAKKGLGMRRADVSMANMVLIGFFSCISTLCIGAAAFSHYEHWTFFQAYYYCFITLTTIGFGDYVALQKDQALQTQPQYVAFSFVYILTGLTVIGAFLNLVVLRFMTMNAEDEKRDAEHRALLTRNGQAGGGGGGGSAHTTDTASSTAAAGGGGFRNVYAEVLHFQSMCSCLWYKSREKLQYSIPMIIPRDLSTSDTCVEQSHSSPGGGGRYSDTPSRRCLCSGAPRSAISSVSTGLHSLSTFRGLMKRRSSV
# KCNQ1 inh – inhibitors of human KCNQ1 potassium channel. CHO-K1 KCNQ1, FluxOR thallium flux fluorescence; active compounds read high. actives 1.3% (n = 310,000). B-score at 10 µM;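 active = compounds whose thallium flux B-score, printed positive for inhibition, exceeds three library SD while starting fluorescence stays within three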;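 note: channel opened by potassium depolarization with thallium stimulus after 20 min compound exposure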
# KCNQ1 act – potentiators or activators of human KCNQ1 potassium channel; B-score at 10 µM; actives 0.35% (n = 310,000); CHO-K1 KCNQ1, thallium flux FluxOR fluorescence; active compounds read high; P51787;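 active = fluorescence ratio B-score, a plate-corrected score, at least three library SD, with initial intensity B-score within 5 SD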
#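 Test system: CHO-K1 cells stably expressing KCNQ1 / Medium: assay buffer / Also added: depolarizing K+/Tl+ stimulus, K2SO4 and Tl2SO4 each 12.5 mM in 5x stock / Incubation: 90 min dye loading and 20 min compound exposure, both at room temperature / Signal: thallium influx via FluxOR fluorescence, kinetic imaging / Evaluation: B score of baseline-normalized fluorescence ratio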
# Kir21 inh – Kir2.1 (mouse) channel inhibition. P35561. HEK293-Kir2.1, FluxOR thallium flux fluorescence; active compounds read low. B-score at 10 µM. actives 0.85% (n = 310,000). AID 1672;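 active = fluorescence ratio B-score at or below minus 3 SD of library scores, with starting-brightness B-score within 2 SD, cut at about -4.2 in these data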;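 note: channel flux triggered by added potassium and thallium sulfate stimulus; B-score of peak minus minimum fluorescence over baseline after thallium stimulus; more negative B-score means stronger Kir2.1 block with less thallium influx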
# * marks the source's active call; other numbers are inactive results; i = inactive; nt = no result shown.
SMILES,KCNK9 inh,hERG rescue,KCNK3 inh,KCNQ1 inh,KCNQ1 act,Kir21 inh
C=CCN(CC=C)C(=S)NC(=O)c1ccc(OC)c(Br)c1,i,33*,i,i,32*,0.51
O=S(=O)(NCC(c1ccco1)N1CCN(c2ccccc2F)CC1)c1ccccc1 (stereo unspecified),-6.9*,-11,i,i,i,0.24
CCCCOP(=O)(OCCCC)C(Nc1ccc(C(=O)OCC)cc1)c1ccncc1 (stereo unspecified),i,-11,i,6*,i,0.29
CN(C)C(C)(C)C#CCC(c1ccccc1)c1ccccc1,i,-5,i,i,i,-5*
CCOc1nc(-c2ccccc2)ncc1Oc1ccccc1,i,-6,i,i,i,1.3
CCN(CC)CCN(C(=O)c1ccc2c(c1)CCCC2)c1nc2ccc(C)cc2s1,i,-31,i,12*,i,0.68
CC(C)OCCCNC(=O)CN1C(=O)CSc2ccc(S(=O)(=O)N3CCCCC3)cc21,i,-4,i,i,i,0.38
c1ccc2c3c([nH]c2c1)C(C1CCCCC1)N(Cc1ncc[nH]1)CC3 (stereo unspecified),i,-10,i,i,i,-4.6*
Cc1ccc(-c2[nH]ncc2/C=N/n2c(COc3ccccc3)nc3ccccc3c2=O)cc1,i,-18,i,i,i,1.4
CCn1c(C)cc2c(c1=O)C(c1ccccc1)C(C(=O)OC)=C(N)O2 (stereo unspecified),i,-2,i,i,i,-0.77
Cc1cc(C)c(S(=O)(=O)NCCc2ccccc2)c(C)c1,i,-6,i,i,i,-10*
CC1(C)CC(=O)C=C(NCCc2c[nH]c3ccccc23)C1,i,-5,i,i,i,0.81
O=C(O)c1ccc(N=NNc2cccc([N+](=O)[O-])c2)cc1,i,-1,i,i,i,1.5
O=c1oc2cc(Cl)ccc2n1CSc1nc2ccccc2s1,-6.6*,-8,i,i,i,1.8
CC1CC(C)CN(C(=O)/C=C/c2ccc(S(=O)(=O)N3CCOCC3)cc2)C1 (stereo unspecified),nt,nt,i,nt,nt,nt
Cc1ccccc1CC(=O)NC1CCN(Cc2ccccc2)CC1,i,8.2*,i,i,i,0.44
Cc1[nH]n(-c2ccccc2)c(=O)c1Sc1ccc(Cl)cc1,i,-12,i,i,i,0.61
O=C1c2ccccc2C(=O)N1Cc1ccco1,i,-7,i,i,i,-0.3
CCN(CC)S(=O)(=O)c1cccc(NC(=O)CN2C(=O)NC3(CCOc4ccccc43)C2=O)c1 (stereo unspecified),nt,nt,i,nt,nt,nt
Cc1ccc(S(=O)(=O)N(C)c2ccc(OCC(=O)Nc3nc(-c4ccccc4)cs3)cc2)cc1,-7.2*,-12,i,i,i,0.16
CCc1ccccc1NC(=O)CCc1c(C)nn(-c2ccc(N3CCOCC3)nn2)c1C,i,-8,i,i,i,-0.59
Cc1ccc(S(=O)(=O)N2CCOCC2)cc1NC(=O)Cn1nc(C)c([N+](=O)[O-])c1C,i,-12,i,i,i,0.89
COc1ccc(/C=C/C(=O)c2ccc(NC(=O)c3cccs3)cc2)cc1OC,i,8.9*,i,i,i,-1.4
CCc1ccc2[nH]c(C(=O)Nc3ccc(F)cc3Br)cc2c1,i,-2,i,i,8*,0.8
CC1CN(c2ccc([N+](=O)[O-])c(NCCOc3ccc(Cl)cc3)c2)CC(C)N1 (stereo unspecified),i,-30,i,9*,i,-8*
COc1cccc(-c2ccc(C#N)c(OC(=O)c3ccc(Cl)cc3)n2)c1,i,-2,i,i,i,0.11
Cc1cc(Cl)ccc1OCC(=O)NNC(=O)C1CCN(c2ncnc3sc(C)c(C)c23)CC1,nt,nt,-9.9*,nt,nt,nt
O=C1C=C(c2ccc(Cl)nc2)C[C@@H](c2ccc3c(c2)OCO3)C1,nt,nt,i,nt,nt,nt
O=C(CNC(=O)c1ccccc1)NCc1ccc(Cl)cc1,i,28*,i,i,18*,0.06

# Assay outcomes as filed in PubChem BioAssay.
